Consider one protein from ChEMBL document CHEMBL1135725, “N-Aryl N'-hydroxyguanidines, a new class of NO-donors after selective oxidation by nitric oxide synthases: structure-activity relationship” (J Med Chem, 2002).

Holding throughout (type): functional
Common to all, as to details: Mus musculus

Substrate in series [1]: N/C(=N/c1ccc(O)cc1)NO
Put plainly: (§1) Kinetic constant for NO formation during oxidation by NADPH and molecular Oxygen with NOS II. The essentials:
(§2)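 Recombinant NOS II (E. coli-expressed, purified) assayed at 37 °C in 50 mM HEPES pH 7.4 with 1 mM NADPH, 100 μM BH4, 5 mM DTT, SOD and catalase (100 U/mL each), and 12-15 μM oxyhemoglobin. Substrate was varied from 5 μM to 2.5 mM. Enzyme level was set to keep oxyhemoglobin conversion below 30%. Kinetic constants come from the initial methemoglobin formation rate at 401 nm; three to four experiments.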

Substrate in series [2]: Cc1ccc(NC(=N)NO)cc1
The description is as §1. The essentials:
as §2

Substrate in series [3]: N=C(NO)Nc1ccccc1
The description is as §1. A digest of the protocol:
as §2

Substrate in series [4]: COc1ccc(NC(=N)NO)cc1
The series is described as §1. The essentials:
as §2

Substrate in series [5]: N/C(=N/c1ccsc1)NO
The series is described as §1. A digest of the protocol: as §2

Substrate in series [6]: N/C(=N/c1ccc(F)cc1)NO
The series is described as §1. The essentials:
as §2

B1: Nitric oxide synthase, inducible (Mus musculus), P29477 (protein)
chain: MACPWKFLFKVKSYQSDLKEEKDINNNVKKTPCAVLSPTIQDDPKSHQNGSPQLLTGTAQNVPESLDKLHVTSTRPQYVRIKNWGSGEILHDTLHHKATSDFTCKSKSCLGSIMNPKSLTRGPRDKPTPLEELLPHAIEFINQYYGSFKEAKIEEHLARLEAVTKEIETTGTYQLTLDELIFATKMAWRNAPRCIGRIQWSNLQVFDARNCSTAQEMFQHICRHILYATNNGNIRSAITVFPQRSDGKHDFRLWNSQLIRYAGYQMPDGTIRGDAATLEFTQLCIDLGWKPRYGRFDVLPLVLQADGQDPEVFEIPPDLVLEVTMEHPKYEWFQELGLKWYALPAVANMLLEVGGLEFPACPFNGWYMGTEIGVRDFCDTQRYNILEEVGRRMGLETHTLASLWKDRAVTEINVAVLHSFQKQNVTIMDHHTASESFMKHMQNEYRARGGCPADWIWLVPPVSGSITPVFHQEMLNYVLSPFYYYQIEPWKTHIWQNEKLRPRRREIRFRVLVKVVFFASMLMRKVMASRVRATVLFATETGKSEALARDLATLFSYAFNTKVVCMDQYKASTLEEEQLLLVVTSTFGNGDCPSNGQTLKKSLFMLRELNHTFRYAVFGLGSSMYPQFCAFAHDIDQKLSHLGASQLAPTGEGDELSGQEDAFRSWAVQTFRAACETFDVRSKHHIQIPKRFTSNATWEPQQYRLIQSPEPLDLNRALSSIHAKNVFTMRLKSQQNLQSEKSSRTTLLVQLTFEGSRGPSYLPGEHLGIFPGNQTALVQGILERVVDCPTPHQTVCLEVLDESGSYWVKDKRLPPCSLSQALTYFLDITTPPTQLQLHKLARFATDETDRQRLEALCQPSEYNDWKFSNNPTFLEVLEEFPSLHVPAAFLLSQLPILKPRYYSISSSQDHTPSEVHLTVAVVTYRTRDGQGPLHHGVCSTWIRNLKPQDPVPCFVRSVSGFQLPEDPSQPCILIGPGTGIAPFRSFWQQRLHDSQHKGLKGGRMSLVFGCRHPEEDHLYQEEMQEMVRKRVLFQVHTGYSRLPGKPKVYVQDILQKQLANEVLSVLHGEQGHLYICGDVRMARDVATTLKKLVATKLNLSEEQVEDYFFQLKSQKRYHEDIFGAVFSYGAKKGSALEEPKATRL
As a reminder, the Km is the concentration of substrate that gives half-maximal velocity. Regarding B1, the Km in series [1] was 425 µM; in series [2], 1100 µM; in series [3], 270 µM; in series [4], 2600 µM; in series [5] it was 25 µM; in series [6], 300 µM.
